Assay results taken from PMC4245164 (ACS Chemical Biology, 2014).

Columns and labels:
Pmp22 [1] = test: S16 GLuc and secNLuc Pmp22 reporter qHTS follow-up assays; type: cell-based, rat; details: for potency on Pmp22 expression: data not shown; for effect on reporter activity: GLuc and secNLuc reporters
Pmp22 [2] = test: S16 secNLuc reporter cell assay; type: cell-based, rat
CMT1A patients = details: human clinical trials; cited from earlier work
Pmp22 [3] = test: Quantitative RT-PCR of endogenous Pmp22 in S16 cells; type: cell-based, rat; details: qRT-PCR, 1 or 10 nM, 24 h
Summary of the method: (§1)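 S16 rat Schwann cells were plated at 2×10^5 cells/well in 6-well plates. They were treated for 24 h with test compound at 1 nM or 10 nM, or with DMSO (0.6%) only. RNA was purified and reverse-transcribed to cDNA. qPCR used SYBR green reactions or Taqman-based custom microfluidic arrays. Data were normalized to ActB and expressed relative to the untreated sample, set to 1 for each gene.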

[4] = tested on: major myelin genes and their regulators; test: Quantitative RT-PCR of co-regulated myelin genes and regulators in S16 cells; type: cell-based, rat; details: qRT-PCR, 1 or 10 nM, 24 h
Summary of the method: as §1

PMP22 regulatory element = test: S16 intronic enhancer FLuc reporter assay; type: cell-based, rat; details: retest after completion of the study
Summary of the method: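 S16 cells carrying a randomly integrated firefly luciferase reporter driven by the Pmp22 intronic enhancer were retested with test compound after the main study. Data are shown with standard deviation of two replicates.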

## COc1ccc2c(c1)c(C1=C(c3c[nH]c4ccccc34)C(=O)NC1=O)cn2CCCN(C)C [Go 6983]
Pmp22 [1]
  potency on Pmp22 expression: lack of potency

## CCCCCCCCCCCCCC(=O)O[C@@H]1[C@@H](C)[C@@]2(O)[C@@H](C=C(CO)C[C@]3(O)C(=O)C(C)=C[C@@H]23)[C@@H]2C(C)(C)[C@]12OC(C)=O [PMA, Phorbol 12-myristate 13-acetate]
Pmp22 [2]; nanomolar levels, 24 h, secNLuc S16 cell line
  effect on Pmp22 reporter expression: repression

## O=C1O[C@H]([C@@H](O)CO)C(O)=C1O [ascorbic acid]
CMT1A patients
  effect in CMT1A patients: have not shown a significant effect

## CCC/C=C/C=C/C(=O)O[C@H]1/C(=C/C(=O)OC)C[C@H]2C[C@H]([C@@H](C)O)OC(=O)C[C@H](O)C[C@@H]3C[C@H](OC(C)=O)C(C)(C)[C@](O)(C[C@@H]4C/C(=C/C(=O)OC)C[C@H](/C=C/C(C)(C)[C@]1(O)O2)O4)O3 [bryostatin, Bryostatin 1]
Pmp22 [3]
  Pmp22 expression relative to untreated S16 cells: ≤ 50%
[4]
  Myelin-associated glycoprotein expression: decline to a greater degree than Pmp22
  Periaxin expression: decline to a greater degree than Pmp22
  expression of most of the other tested genes: not affected
PMP22 regulatory element
  effect in the intronic FLuc assay: no inhibitory effect
Pmp22 [2]; S16 NLuc assay, full titration response profile
  efficacy relative to the control, bortezomib: partial efficacy

## Cn1cc(C2=C(c3cn(C4CCN(Cc5ccccn5)CC4)c4ccccc34)C(=O)NC2=O)c2ccccc21 [enzastaurin]
Pmp22 [1]
  potency on Pmp22 expression: lack of potency

## CC(=O)[C@@]1(O)CC[C@H]2[C@@H]3CCC4=CC(=O)CC[C@]4(C)C3(F)[C@@H](O)C[C@@]21C (stereo partly drawn) [flugestone]
Pmp22 [1]
  effect on reporter activity: increasing reporter activity

## CC#C[C@]1(O)CC[C@H]2[C@@H]3CCC4=CC(=O)CCC4=C3[C@@H](c3ccc(N(C)C)cc3)C[C@@]21C [mifepristone]
Pmp22 [1]
  effect on reporter activity: marginal effect
